# Screening data (PubChem BioAssay)
# This is a sample that favours compounds with a hit; in the whole collection about 3.1% have one here.
# Env fusion inh = inhibitors of HIV-1 Env-driven cell-cell fusion, primary screen, HeLa-JRFL effector, CEM21 target cells, luciferase; inhibition, % at 12.3 µM; 1.1% of 360,000 active; AID 651610, 2012;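 active = mean replicate inhibition score of at least 50 and every replicate individually at or above 50; inconclusive = only one of the two criteria met; inactive = mean below 50 and not all replicates reaching 50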;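 note: 0% = plate neutral controls and 100% = maraviroc near 300 nM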
# EWS-Fli inh = EWS/Fli-driven NR0B1 reporter inhibitors, primary screen, A673 cells, NR0B1 luciferase, luminescence, MLPCN library; AID 651661, 2012; 0.67% of 350,000 active; inhibition, % at 12.6 µM; viability-normalised;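 active = mean inhibition of at least 50% after viability correction, with every replicate also passing that limit; inconclusive = mean reaches 50% but only one of two replicates passes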;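 note: firefly luciferase signal divided by Alamar Blue viability fluorescence both relative to DMSO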
# FN deposit inh = inhibitors of fibronectin matrix deposition, primary screen, AH1F cells, Alexa488-fibronectin fluorescence, plate reader | AH1F fibroblasts, overnight | inhibition, % at 12.6 µM | 0.086% of 350,000 active;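 active = mean inhibition across replicates of 30% or more, regardless of how many single replicates reach that level; inconclusive = mean under 30% yet at least half of replicates reach 30%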;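 note: positive control wells lacked labelled fibronectin entirely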
#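 test system = AH1F fibroblasts assembling fluorescent fibronectin matrix | quantity = 10000 AH1F cells per well | buffer or medium = DMEM plus 2% serum, read in PBS | doses = single dose, pinned | incubation = 1 h cell attachment, overnight exposure to compound and label | detection = fluorescence at 485 nm excitation, 525 nm emission | read-out basis = inhibition from reduced deposited-fibronectin fluorescence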
# FGF22 binding = binders of human FGF22 protein, primary screen, FGF22 synaptogenesis inhibitor project, biophysical, thermal shift, single point. 1.5% of 340,000 active. activity (Tm shift, normalised), % at 9.99 µM. recombinant FGF22 thermal shift, SYPRO orange fluorescence; percent of sucrose octasulfate shift, DMSO zero. Fibroblast growth factor 22 (Homo sapiens), Q9HCT0;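 active = mean Tm shift, scaled 0 neutral to 100 positive control, at about 1.3% or above, every replicate too, limit read from the data; inconclusive = no clear call, values can overlap the other calls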
# Target sequence (Q9HCT0 whole entry, looked up): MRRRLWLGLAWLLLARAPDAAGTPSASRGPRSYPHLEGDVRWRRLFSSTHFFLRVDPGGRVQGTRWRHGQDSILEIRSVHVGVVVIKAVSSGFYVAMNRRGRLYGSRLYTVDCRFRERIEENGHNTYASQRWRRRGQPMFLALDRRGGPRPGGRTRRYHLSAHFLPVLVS
# PGC1a acetyl inh = inhibitors of PGC1a acetylation signal, primary screen, cell-based, U2OS, AlphaScreen, inhibitor mode | AlphaScreen anti-acetyl-lysine; with virally co-expressed GCN5 acetyltransferase | inhibition, % at 15.6 µM | 0.17% of 350,000 active;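 active = every replicate shows inhibition of at least 40%; inconclusive = mean inhibition at least 40% but some replicate below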;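 note: 0% = neutral control wells and 100% = positive control wells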
# PAX8 inh HTS = inhibitors of PAX8-driven TPO luciferase reporter, primary screen, RMG-I cells, single concentration; SteadyGlo, 24 h; inhibition, % at 12.6 µM; 1.2% of 360,000 active;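 active = mean replicate inhibition at least 60% with every replicate also reaching 60%; inconclusive = only one of the two criteria is met; inactive = mean below 60% and not all replicates reaching 60%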;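 note: luciferase light reporting Pax8 driven TPO promoter activity; plate controls were median of neutral control wells for no effect and mitoxantrone controls for full effect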
# An asterisk follows results filed as active; u = inconclusive; x = no result shown; [ ] = remark or other dose.
SMILES,Env fusion inh,EWS-Fli inh,FN deposit inh,FGF22 binding,PGC1a acetyl inh,PAX8 inh HTS
Cc1ccc(S(=O)(=O)N(C)C[C@@H]2Oc3ccc(NC(=O)Cn4cnnn4)cc3C(=O)N([C@@H](C)CO)C[C@@H]2C)cc1,x,-8,x,0,0,x
N#CC1=C(N)Oc2c(ccc3cccnc23)C1c1ccccc1 (stereo unspecified),13,59*,36*,0,11,26
Cc1ccc(C(=O)O/N=C/c2c(N3CCOCC3)n(C)c3ccccc23)cc1,u,x,12,x,x,-28
C[C@H]1CCCCO[C@H](CN(C)C(=O)Nc2ccc(C(F)(F)F)cc2)[C@@H](C)CN([C@@H](C)CO)C(=O)c2cc(NC(=O)Cc3ccccc3)ccc2O1,66*[16.7 µM],-8,-6,0,18,50
C[C@H]1CN([C@@H](C)CO)S(=O)(=O)c2ccc(Br)cc2O[C@H]1CN(C)Cc1ccc(F)cc1,71*[16.7 µM],-9,6,0,-17,1
COc1ccc(CN(C)C[C@H]2OCCCC[C@H](C)Oc3ccc(NC(=O)Nc4ccccc4)cc3C(=O)N([C@H](C)CO)C[C@H]2C)cc1,-44[16.7 µM],65*,-11,0,19,7
CCCC(=O)Nc1ccc2c(c1)C(=O)N(C)C[C@H](OC)[C@H](C)CN(C)[C@H](C)CO2,-3[16.7 µM],-8,x,0,2,x
O=C(CSc1nc(-c2ccccc2)c(-c2ccccc2)[nH]1)NCc1ccco1,70*,x,4,x,10,x
O=S(=O)(N[C@@H]1CC[C@@H](CCn2cc(-c3ccccc3F)nn2)O[C@H]1CO)c1ccc(Cl)cc1,22[16.7 µM],0,-4,0,-20,28
Cc1nn(Cc2c(F)c(F)c(F)c(F)c2F)c(C)c1NC(=O)c1ccc(COc2ccccc2Cl)o1,66*,x,9,x,17,x
Cc1ccc(-c2cnc3c(Cl)c(C)nn3c2)cc1,-270,53*,9,0,0,-78
COc1ccccc1N1CCN(S(=O)(=O)c2cn(C)c(=O)n(C)c2=O)CC1,-14,4,5,0,x,-3
COc1ccccc1C#Cc1ccc2c(c1)O[C@@H](CN(C)Cc1cncnc1)[C@H](C)CN([C@H](C)CO)S2(=O)=O,7[16.7 µM],18,x,0,12,86*
CO[C@H]1CN(C)C(=O)c2cc(C#N)ccc2OCC[C@@H]2CC[C@H](OC)[C@@H](CN(C)C(=O)[C@H]1C)O2,0[16.7 µM],-5,-12,0,x,-8
C[C@@H]1CN([C@H](C)CO)C(=O)c2cc(NC(=O)c3ccccc3)ccc2O[C@@H](C)CCCCO[C@H]1CN(C)Cc1ccc(C(F)(F)F)cc1,69*[16.7 µM],17,x,0,20,99*
COc1ccc2c3c([nH]c2c1)[C@H](CO)N(C(=O)c1cnccn1)CC31CCN(S(C)(=O)=O)CC1,x,-1,x,0,-4,x
C[C@H](CO)N1C[C@H](C)[C@H](CN(C)Cc2ccc3c(c2)OCO3)Oc2c(NC(=O)C3CCOCC3)cccc2C1=O,-13[16.7 µM],0,7,0,0,2
COc1ccc(C2C(C(N)=O)=C(C)Nc3nc(-c4cccc(Cl)c4)nn32)cc1OC (stereo unspecified),58*,x,28,x,-4,x
C[C@@H]1CCCCO[C@H](CN(C)Cc2ccc(C(F)(F)F)cc2)[C@H](C)CN([C@H](C)CO)C(=O)c2cc(NS(=O)(=O)c3ccc(F)cc3)ccc2O1,26[16.7 µM],22,-8,-1,8,79*
C[C@H](CO)N1C[C@H](C)[C@@H](CN(C)Cc2ccc(C(F)(F)F)cc2)OCCCC[C@H](C)Oc2ccc(NC(=O)c3ccccc3)cc2C1=O,3[16.7 µM],35,x,0,15,67*
COc1ccc(S(=O)(=O)N(C)C[C@@H]2OCCCC[C@H](C)Oc3ccc(NC(=O)Nc4ccccc4)cc3C(=O)N([C@H](C)CO)C[C@@H]2C)cc1,-21[16.7 µM],13,5,1,-10,11
CSc1ccccc1C(=O)N1CCN(c2cccc(Cl)c2)CC1,18,8,x,43*,3,21
COc1cc(/C=N/NC(=O)c2cccc([N+](=O)[O-])c2)ccc1OCc1ccccc1,x,-73,x,0,-15,x
COc1ccc(CN2C(=O)C(C)Nc3ncnc(N4CCN(c5ccccc5)CC4)c32)cc1 (stereo unspecified),-8,-4,2,0,-9,-9
Cc1ccccc1CNS(=O)(=O)c1ccc2c(c1)C(C)(C)C(=O)N2C,-10,x,9,0,-4,-3
SMILES,Env fusion inh,EWS-Fli inh,FN deposit inh,FGF22 binding,PGC1a acetyl inh,PAX8 inh HTS
CCc1ccc([C@H]2[C@@H]3C(=O)C[C@@H]4C(=O)N(Cc5ccccc5)C(=O)[C@@H]4[C@@H]3CN2S(=O)(=O)c2ccc(C)cc2)cc1,71*,1,-1,0,3,-15
O=C(Cc1ccc(Cl)cc1)N1CCC2(CC1)NCCc1[nH]cnc12,-7,x,-2,0,6,-12
Cc1ccc(-c2cc(C(=O)Nc3ccc(S(=O)(=O)Nc4onc(C)c4C)cc3)c3ccccc3n2)cc1,4,-5,10,1.7*,x,9
Cc1nnc(NC(=O)CSc2nc3[nH]ncc3c(=O)[nH]2)s1,10,5,-3,0,-5,10
C[C@H]1CN([C@@H](C)CO)C(=O)c2cc(NS(=O)(=O)c3cn(C)cn3)ccc2O[C@@H]1CN(C)C,x,1,6,0,0,-8
Cc1ccc(N(C)S(=O)(=O)c2cccc(C(=O)N(C)Cc3cnn(-c4ccccc4)c3)c2)cc1,63*,-38,3,0,x,19
CCCNC(=O)c1ccccc1NC(=O)c1ccccc1N(C)S(=O)(=O)c1ccccc1,72*,x,-3,x,-8,20
COc1cccc(C(=O)Nc2ccc3c(c2)C(=O)N(C)C[C@@H](OC)[C@H](C)CN[C@H](C)CO3)c1,-2[16.7 µM],-3,-15,1,7,x
